From ChEMBL document CHEMBL2375307, “Synthesis and identification of β-aryloxyquinoline based diversely fluorine substituted N-aryl quinolone derivatives as a new class of antimicrobial, antituberculosis and antioxidant agents” (Eur J Med Chem, 2013)
Converted amounts (≈) assume the structure as drawn.

Assays:
Bacillus subtilis = assay: Antibacterial activity against Bacillus subtilis MTCC 441 assessed as growth inhibition after overnight incubation by NCCLS broth microdilution method; type: functional
How it was run: (§1)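 Broth microdilution per NCCLS in Mueller Hinton broth, compounds diluted in DMSO. Primary screen at 500, 250 and 200 µg/mL; actives retested at 100, 62.5, 50, 25 and 12.5 µg/mL. Tubes incubated overnight at 37 °C. […] Non-growing tubes subcultured overnight at 37 °C to judge bacteriostatic versus bactericidal action.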

Aspergillus fumigatus = assay: Antifungal activity against Aspergillus fumigatus MTCC 3008 assessed as growth inhibition after overnight incubation by NCCLS broth microdilution method; type: functional; how it was run: as §1
Salmonella typhi = assay: Antibacterial activity against Salmonella typhi MTCC 98 assessed as growth inhibition after overnight incubation by NCCLS broth microdilution method; type: functional, Salmonella enterica subsp. enterica serovar Typhi; conditions: Salmonella enterica
[1] = Antioxidant activity of the compound assessed as ascorbic acid equivalent of ferric tripyridyl triazine reducing activity at 200 ug/mL after 15 mins by FRAP assay; type: functional
How it was run: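 FRAP, modified Benzie and Strain method. Fe(III)-TPTZ reagent made with TPTZ in 40 mM HCl, FeCl3 solution and acetate buffer pH 3.6. 200 µL sample solution mixed with 3 mL reagent and held 15 min at 37 °C. Fe(II)-TPTZ read at 593 nm against an ascorbic acid standard, expressed as ascorbic acid equivalents (mmol/100 g compound).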

Escherichia coli = assay: Antibacterial activity against Escherichia coli MTCC 443 assessed as growth inhibition after overnight incubation by NCCLS broth microdilution method; type: functional; how it was run: as §1
Clostridium tetani = assay: Antibacterial activity against Clostridium tetani MTCC 449 assessed as growth inhibition after overnight incubation by NCCLS broth microdilution method; type: functional
Candida albicans = assay: Antifungal activity against Candida albicans MTCC 227 assessed as growth inhibition after overnight incubation by NCCLS broth microdilution method; type: functional; how it was run: as §1
Vibrio cholerae = assay: Antibacterial activity against Vibrio cholerae MTCC 3906 assessed as growth inhibition after overnight incubation by NCCLS broth microdilution method; type: functional
[2] = system: Mycobacterium tuberculosis; assay: Antitubercular activity against Mycobacterium tuberculosis H37Rv assessed as growth inhibition at 250 ug/mL after 12 to 28 days by Lowenstein-Jensen method relative to control; type: functional; conditions: read-out: GI
How it was run: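 Modified Lowenstein-Jensen method. Compound at 250 in DMSO added to liquid L-J medium, then sterilized by inspissation and incubated 24 h at 37 °C. Streaked with H37Rv harvested in 0.85% saline (5 × 10⁴ bacilli/tube) and incubated at 37 °C. Colonies read at 12, 22 and 28 days versus drug-free control; no colonies or <20 colonies scored as inhibition.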

Streptococcus pneumoniae = assay: Antibacterial activity against Streptococcus pneumoniae MTCC 1936 assessed as growth inhibition after overnight incubation by NCCLS broth microdilution method; type: functional; how it was run: as §1

| Compound | MIC (Bacillus subtilis) | MIC (Aspergillus fumigatus) | MIC (Salmonella typhi) | Activity [1] | MIC (Escherichia coli) | MIC (Clostridium tetani) | MIC (Candida albicans) | MIC (Vibrio cholerae) | inhibition of growth at 250 µg/mL [2] | MIC (Streptococcus pneumoniae) |
| --- | --- | --- | --- | --- | --- | --- | --- | --- | --- | --- |
| Cc1ccc2nc(Oc3ccc(C#N)cc3)c(C=O)cc2c1 | 100 µg/mL (≈ 347 µM) | 250 µg/mL (≈ 867 µM) | 125 µg/mL (≈ 434 µM) | 16 equiv | 62.5 µg/mL (≈ 217 µM) | 100 µg/mL (≈ 347 µM) | > 1000 µg/mL | 125 µg/mL (≈ 434 µM) | 26% | 200 µg/mL (≈ 694 µM) |
| CC1(C)CC(=O)C2=C(C1)N(c1cc(F)ccc1F)C(N)=C(C#N)C2c1cc2cc(Cl)ccc2nc1Oc1ccc(C#N)cc1 (stereo not given) | 100 µg/mL (≈ 164 µM) | > 1000 µg/mL | 125 µg/mL (≈ 206 µM) | 2.17 equiv | 250 µg/mL (≈ 411 µM) | 125 µg/mL (≈ 206 µM) | 1000 µg/mL (≈ 1640 µM) | 250 µg/mL (≈ 411 µM) | 87% | 250 µg/mL (≈ 411 µM) |
| N#CC1=C(N)N(c2cc(F)ccc2F)C2=C(C(=O)CCC2)C1c1cc2cc(Cl)ccc2nc1Oc1ccc(C#N)cc1 (stereo not given) | 200 µg/mL (≈ 345 µM) | 1000 µg/mL (≈ 1720 µM) | 62.5 µg/mL (≈ 108 µM) | 100 equiv | 100 µg/mL (≈ 172 µM) | 100 µg/mL (≈ 172 µM) | 250 µg/mL (≈ 431 µM) | 100 µg/mL (≈ 172 µM) | 84% | 100 µg/mL (≈ 172 µM) |
| N#CC1=C(N)N(c2ccc(F)c(F)c2)C2=C(C(=O)CCC2)C1c1cc2ccccc2nc1Oc1ccc(C#N)cc1 (stereo not given) | 250 µg/mL (≈ 458 µM) | > 1000 µg/mL | 125 µg/mL (≈ 229 µM) | 193 equiv | 100 µg/mL (≈ 183 µM) | 100 µg/mL (≈ 183 µM) | 250 µg/mL (≈ 458 µM) | 100 µg/mL (≈ 183 µM) | 75% | 100 µg/mL (≈ 183 µM) |
| COc1ccc2nc(Oc3ccc(C#N)cc3)c(C3C(C#N)=C(N)N(c4cc(F)ccc4F)C4=C3C(=O)CC(C)(C)C4)cc2c1 (stereo not given) | 250 µg/mL (≈ 414 µM) | > 1000 µg/mL | 250 µg/mL (≈ 414 µM) | 25.4 equiv | 200 µg/mL (≈ 331 µM) | 200 µg/mL (≈ 331 µM) | > 1000 µg/mL | 200 µg/mL (≈ 331 µM) | 54% | 250 µg/mL (≈ 414 µM) |
| Cc1ccc2nc(Oc3ccc(C#N)cc3)c(C3C(C#N)=C(N)N(c4cc(F)ccc4F)C4=C3C(=O)CCC4)cc2c1 (stereo not given) | 125 µg/mL (≈ 223 µM) | > 1000 µg/mL | 50 µg/mL (≈ 89.4 µM) | 239 equiv | 100 µg/mL (≈ 179 µM) | 200 µg/mL (≈ 357 µM) | 250 µg/mL (≈ 447 µM) | 62.5 µg/mL (≈ 112 µM) | 80% | 250 µg/mL (≈ 447 µM) |
| N#CC1=C(N)N(c2cccc(C(F)(F)F)c2)C2=C(C(=O)CCC2)C1c1cc2ccccc2nc1Oc1ccc(C#N)cc1 (stereo not given) | 100 µg/mL (≈ 173 µM) | 1000 µg/mL (≈ 1730 µM) | 250 µg/mL (≈ 433 µM) | 270 equiv | 200 µg/mL (≈ 346 µM) | 250 µg/mL (≈ 433 µM) | 1000 µg/mL (≈ 1730 µM) | 250 µg/mL (≈ 433 µM) | 52% | 125 µg/mL (≈ 216 µM) |
| CC1(C)CC(=O)C2=C(C1)N(c1ccc(F)c(F)c1)C(N)=C(C#N)C2c1cc2cc(Cl)ccc2nc1Oc1ccc(C#N)cc1 (stereo not given) | 200 µg/mL (≈ 329 µM) | 500 µg/mL (≈ 822 µM) | 200 µg/mL (≈ 329 µM) | 3.36 equiv | 125 µg/mL (≈ 206 µM) | 125 µg/mL (≈ 206 µM) | 500 µg/mL (≈ 822 µM) | 250 µg/mL (≈ 411 µM) | 84% | 100 µg/mL (≈ 164 µM) |
| COc1ccc2nc(Oc3ccc(C#N)cc3)c(C3C(C#N)=C(N)N(c4ccc(F)c(F)c4)C4=C3C(=O)CCC4)cc2c1 (stereo not given) | 200 µg/mL (≈ 347 µM) | 1000 µg/mL (≈ 1740 µM) | 500 µg/mL (≈ 869 µM) | 369 equiv | 500 µg/mL (≈ 869 µM) | 200 µg/mL (≈ 347 µM) | 1000 µg/mL (≈ 1740 µM) | 250 µg/mL (≈ 434 µM) | 88% | 200 µg/mL (≈ 347 µM) |
| COc1ccc2nc(Oc3ccc(C#N)cc3)c(C3C(C#N)=C(N)N(c4ccc(F)c(F)c4)C4=C3C(=O)CC(C)(C)C4)cc2c1 (stereo not given) | 250 µg/mL (≈ 414 µM) | > 1000 µg/mL | 200 µg/mL (≈ 331 µM) | 153 equiv | 62.5 µg/mL (≈ 104 µM) | 250 µg/mL (≈ 414 µM) | > 1000 µg/mL | 100 µg/mL (≈ 166 µM) | 24% | 250 µg/mL (≈ 414 µM) |
| COc1ccc2nc(Oc3ccc(C#N)cc3)c(C=O)cc2c1 | 250 µg/mL (≈ 822 µM) | 1000 µg/mL (≈ 3290 µM) | 100 µg/mL (≈ 329 µM) | 47 equiv | 250 µg/mL (≈ 822 µM) | 200 µg/mL (≈ 657 µM) | 1000 µg/mL (≈ 3290 µM) | 250 µg/mL (≈ 822 µM) | 11% | 200 µg/mL (≈ 657 µM) |
| CC1(C)CC(=O)C2=C(C1)N(c1cc(F)ccc1F)C(N)=C(C#N)C2c1cc2ccccc2nc1Oc1ccc(C#N)cc1 (stereo not given) | 250 µg/mL (≈ 436 µM) | 1000 µg/mL (≈ 1740 µM) | 250 µg/mL (≈ 436 µM) | 84.4 equiv | 250 µg/mL (≈ 436 µM) | 200 µg/mL (≈ 349 µM) | 500 µg/mL (≈ 872 µM) | 250 µg/mL (≈ 436 µM) | 21% | 100 µg/mL (≈ 174 µM) |
| COc1ccc2nc(Oc3ccc(C#N)cc3)c(C3C(C#N)=C(N)N(c4cc(F)ccc4F)C4=C3C(=O)CCC4)cc2c1 (stereo not given) | 200 µg/mL (≈ 347 µM) | 1000 µg/mL (≈ 1740 µM) | 100 µg/mL (≈ 174 µM) | 278 equiv | 250 µg/mL (≈ 434 µM) | 125 µg/mL (≈ 217 µM) | 1000 µg/mL (≈ 1740 µM) | 250 µg/mL (≈ 434 µM) | 35% | 125 µg/mL (≈ 217 µM) |
| COc1ccc2nc(Oc3ccc(C#N)cc3)c(C3C(C#N)=C(N)N(c4cccc(C(F)(F)F)c4)C4=C3C(=O)CC(C)(C)C4)cc2c1 (stereo not given) | 250 µg/mL (≈ 393 µM) | 500 µg/mL (≈ 787 µM) | 200 µg/mL (≈ 315 µM) | 14.3 equiv | 125 µg/mL (≈ 197 µM) | 500 µg/mL (≈ 787 µM) | 1000 µg/mL (≈ 1570 µM) | 250 µg/mL (≈ 393 µM) | 62% | 200 µg/mL (≈ 315 µM) |
| Cc1ccc2nc(Oc3ccc(C#N)cc3)c(C3C(C#N)=C(N)N(c4cccc(C(F)(F)F)c4)C4=C3C(=O)CCC4)cc2c1 (stereo not given) | 200 µg/mL (≈ 338 µM) | > 1000 µg/mL | 250 µg/mL (≈ 423 µM) | 253 equiv | 250 µg/mL (≈ 423 µM) | 125 µg/mL (≈ 211 µM) | 250 µg/mL (≈ 423 µM) | 100 µg/mL (≈ 169 µM) | 38% | 250 µg/mL (≈ 423 µM) |
| CC1(C)CC(=O)C2=C(C1)N(c1ccc(F)c(F)c1)C(N)=C(C#N)C2c1cc2ccccc2nc1Oc1ccc(C#N)cc1 (stereo not given) | 200 µg/mL (≈ 349 µM) | 500 µg/mL (≈ 872 µM) | 200 µg/mL (≈ 349 µM) | 19.6 equiv | 125 µg/mL (≈ 218 µM) | 100 µg/mL (≈ 174 µM) | 500 µg/mL (≈ 872 µM) | 100 µg/mL (≈ 174 µM) | 64% | 200 µg/mL (≈ 349 µM) |
| N#Cc1ccc(Oc2nc3ccc(Cl)cc3cc2C=O)cc1 | 125 µg/mL (≈ 405 µM) | 250 µg/mL (≈ 810 µM) | 200 µg/mL (≈ 648 µM) | 34.9 equiv | 250 µg/mL (≈ 810 µM) | 125 µg/mL (≈ 405 µM) | > 1000 µg/mL | 200 µg/mL (≈ 648 µM) | 61% | 125 µg/mL (≈ 405 µM) |
